Reference: ChEMBL document CHEMBL4513216, “Probing the Open Global Health Chemical Diversity Library for Multistage-Active Starting Points for Next-Generation Antimalarials” (ACS Infect Dis, 2020)

Experiment: Toxicity liver stage against HepG2, at 10uM
Format: cell-based
Set-up: test concentration 10 uM, cell line HepG2-A16-CD81EGFP
Details: human, HepG2-A16-CD81EGFP cells; read-out: INHIBITION
How it was run: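 Uninfected HepG2-A16-CD81EGFP cells, 3 × 10^3 per well, 1536-well, plated on prespotted compound at 10 μM final, parasite-free screening media added to match infected plates; puromycin 10 μM positive, DMSO 0.5% negative; run in parallel with 48 h PbLuc assay at 37 °C, 5% CO2; viability by CellTiter-Glo luminescence, normalized to controls.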

Cc1ccc2[nH]c3c(c2c1)CN(C(=O)CN(C)CC1OCCO1)CC3
cytotoxicity at 10 µM: 6.5%

Cc1cc(CN2CCN3C[C@H](c4ccccc4)[C@@H](CO)[C@H]3C2)on1
cytotoxicity at 10 µM: 7.66%

COc1ccc(C2CC(=O)Oc3cc(C)[nH]c(=O)c32)cc1O (stereo unspecified)
cytotoxicity at 10 µM: -4.47%

CN(C)S(=O)(=O)c1ccc(-c2nc(C#N)c(NC3CC3)o2)o1
cytotoxicity at 10 µM: -18.4%

CNC(=O)[C@H]1CC[C@@H]2[C@@H](CCN2C(=O)N(C)C)O1
cytotoxicity at 10 µM: 6.86%

Cn1cc(-c2nc(C3CCN(S(C)(=O)=O)CC3)cc3c2ncn3C)cn1
cytotoxicity at 10 µM: 1.39%

Cn1nc(CNC(=O)CC#N)c2c1CN(C(N)=O)CC2
cytotoxicity at 10 µM: 3.8%

CC(=O)N1CCc2ncc(CNC(=O)C3CCC3)n2CC1
cytotoxicity at 10 µM: 7.48%

COc1cc(N2C[C@H](C(=O)N3CCCC3)[C@@H]3CCO[C@@H]3C2)ncn1
cytotoxicity at 10 µM: -0.211%

c1cc(-c2ccc3c(c2)C2(CC3)CCN(c3nncs3)CC2)ccn1
cytotoxicity at 10 µM: 1.13%

O=C(NCc1ccc(Cl)cc1)C1CCCN(c2ccc3nncn3n2)C1 (stereo unspecified)
cytotoxicity at 10 µM: 6.44%

Cc1ccc(C(=O)N2CCCC3(CCCC(=O)N3C)C2)cc1F (stereo unspecified)
cytotoxicity at 10 µM: 4.12%

COc1cc(NC(=O)NCC2CCCO2)cc(OC)c1 (stereo unspecified)
cytotoxicity at 10 µM: 15.6%

CCn1cc(NC(=O)c2cc(C)nc(N3CCOCC3)n2)cn1
cytotoxicity at 10 µM: 6%

Cc1c[nH]nc1C1CCCN1Cc1ccncc1 (stereo unspecified)
cytotoxicity at 10 µM: 13.1%

CNc1cc(C2CCN2c2ncccn2)nc(C)n1 (stereo unspecified)
cytotoxicity at 10 µM: 1.72%

CCCNC(=O)Nc1ncc(-c2cccnc2)s1
cytotoxicity at 10 µM: 3.11%

COCCN1CCC(c2nc3cc(C)ccc3[nH]2)CC1
cytotoxicity at 10 µM: -0.621%

Cc1cccc(NC(=O)c2cncc(C3CCNCC3)n2)n1
cytotoxicity at 10 µM: 0.691%

NC1(CN2CCCCC2)CCCCC1
cytotoxicity at 10 µM: 1.46%

CNc1cc(C2CCCN(C(=O)c3ccc(=O)[nH]n3)C2)ccn1 (stereo unspecified)
cytotoxicity at 10 µM: -11.8%

CN(C)c1cncc(C2CCN(CCO)CC2)n1
cytotoxicity at 10 µM: 3.29%

O=C(CN1CCCC(c2noc(C3CC3)n2)C1)N1CCCC1 (stereo unspecified)
cytotoxicity at 10 µM: 1.87%

CC(NCc1cnn(C)c1)c1noc(-c2ccc(Cl)cc2)n1 (stereo unspecified)
cytotoxicity at 10 µM: 3.97%

O=C1CSc2ccc(C(=O)N3CCCC(n4ccnc4)C3)cc2N1 (stereo unspecified)
cytotoxicity at 10 µM: -8.44%

N#CCCN(CC1CCOC1)Cn1ccc(-c2ccccc2)n1 (stereo unspecified)
cytotoxicity at 10 µM: -3.8%

N#CCCN(CC1CCOC1)Cn1ccc(-c2cccs2)n1 (stereo unspecified)
cytotoxicity at 10 µM: 10.9%

CC(C)(NCc1cccc(C#N)c1)c1ccc2c(c1)OCO2
cytotoxicity at 10 µM: 3.34%

CN(C)Cc1nc(C(C)(C)NC(=O)c2ccc3ccccc3c2)no1
cytotoxicity at 10 µM: -2.22%

CN(Cc1ccccc1F)C(=O)c1cc(Cl)c[nH]1
cytotoxicity at 10 µM: -5.45%

C=C(C)CN(c1cn[nH]c1)S(=O)(=O)c1cccc(C#N)c1
cytotoxicity at 10 µM: 3.84%

CCN(CC)C(=O)N1CCN(CCc2ccncc2)CC1
cytotoxicity at 10 µM: -38.9%

CSCc1ccc(CNCCN2CCOCC2)o1
cytotoxicity at 10 µM: -0.583%

Cc1cc(NCCC(=O)NC2CCS(=O)(=O)C2)nc(-c2ccncc2)n1 (stereo unspecified)
cytotoxicity at 10 µM: -6.74%

COCCN1CCC(NC(=O)NCC2(c3ccccc3)CC2)C1 (stereo unspecified)
cytotoxicity at 10 µM: 0.814%

O=C(Nc1ccc(Cl)cn1)C1CCCN(Cc2ccccn2)C1 (stereo unspecified)
cytotoxicity at 10 µM: -10.5%

CS(=O)(=O)CCCC(=O)Nc1cc(Cl)c(Cl)cn1
cytotoxicity at 10 µM: 2.69%

Cc1nn(C)c(N2CCCN(C)CC2)c1CNC(=O)CC(C)(C)C
cytotoxicity at 10 µM: 8%

O=C(NCCc1ccccn1)NC1CCN(c2ccccc2)C1=O (stereo unspecified)
cytotoxicity at 10 µM: -2.84%

Cc1csc(CNC(=O)NCC(O)c2ccc(F)cc2)n1 (stereo unspecified)
cytotoxicity at 10 µM: 12.1%

O=C(C(CNCc1cccc(O)c1)c1ccccc1)N1CCOCC1 (stereo unspecified)
cytotoxicity at 10 µM: -2.06%

N#Cc1cccc(S(=O)(=O)N2CCCCC2C(N)=O)c1 (stereo unspecified)
cytotoxicity at 10 µM: 0.645%

CNC(=O)C1CCC(NC(=O)c2cc(C3CC3)n(C(C)(C)C)n2)CC1 (stereo unspecified)
cytotoxicity at 10 µM: 4.74%

Cn1cnn(Cc2c(F)cccc2Br)c1=O
cytotoxicity at 10 µM: 4.48%

O=C(CCN1CCOC1=O)N(Cc1ccncc1)CC1CCCO1 (stereo unspecified)
cytotoxicity at 10 µM: 0.606%

CN(Cc1ccccc1)C(=O)CN1CCCC1c1cnn(C)c1 (stereo unspecified)
cytotoxicity at 10 µM: 6.91%

Cc1ccc(C(=O)N2CCOc3nc(C)ccc32)c(F)c1
cytotoxicity at 10 µM: -2.71%

CCN1CCCN(S(=O)(=O)c2cnc3onc(C)c3c2)CC1
cytotoxicity at 10 µM: 4.62%

CC(Cn1cccn1)NC(=O)c1ccsc1 (stereo unspecified)
cytotoxicity at 10 µM: -5.2%

Cc1cnc(CNC(=O)N(Cc2ccccc2)CC(C)(C)O)s1
cytotoxicity at 10 µM: -3.22%

CC(NC(=O)NCCN1CCCCCC1=O)c1ccc(Cl)s1 (stereo unspecified)
cytotoxicity at 10 µM: -0.331%

Cc1cccc(S(=O)(=O)N2C[C@@H]3C[C@@H](c4nnc(C)[nH]4)O[C@@H]3C2)c1
cytotoxicity at 10 µM: 9.59%

COCCN1C(=O)C[C@@H]2[C@H]1CCN2C(=O)COc1ccccc1
cytotoxicity at 10 µM: -0.902%

COCc1cc(NCc2ccccc2-n2cncn2)ncn1
cytotoxicity at 10 µM: -0.132%

O=C(c1cnn2ccccc12)N1CCCC(OCc2ccccn2)C1 (stereo unspecified)
cytotoxicity at 10 µM: -3.74%

CCOC(=O)CCNC(=O)N1CCCC(CNC(=O)c2ccco2)C1 (stereo unspecified)
cytotoxicity at 10 µM: 14.9%

CN1CCC(n2nc(Cc3cccc(Cl)c3)nc2Cn2cnnn2)CC1
cytotoxicity at 10 µM: -12.4%

Cc1cc(CN2CCN(C(C)C)C(CCO)C2)[nH]n1 (stereo unspecified)
cytotoxicity at 10 µM: 4.86%

COCCn1cnnc1CNc1cc(C)nc2c(C)c(C)nn12
cytotoxicity at 10 µM: -0.715%

Cc1cc(N[C@H]2CCCC[C@@H]2O)n2nccc2n1
cytotoxicity at 10 µM: -1.42%

Cc1ccc(C(=O)O)cc1-c1cccc2c1CCNC2
cytotoxicity at 10 µM: 7.56%

O=C(c1cc2ccccc2[nH]c1=O)N1CCC2(CCCNC2)C1 (stereo unspecified)
cytotoxicity at 10 µM: -4.66%

COc1cccc(-c2ncc(CN3CC[C@H](CO)[C@@H](O)C3)s2)c1
cytotoxicity at 10 µM: 4.23%

COCc1noc(CN2CCC3(CC2)[C@H](O)C[C@@H]3OC)n1
cytotoxicity at 10 µM: 0.0851%

CN(CC(=O)Nc1ccon1)S(=O)(=O)c1cc(Cl)ccc1Cl
cytotoxicity at 10 µM: 0.424%

COc1ccc2c(C(=O)N(C)C)cc(-c3cnc(N)nc3)nc2c1
cytotoxicity at 10 µM: -3.3%

COCc1c(C(=O)N2CCCC(C(=O)c3ccccc3)C2)noc1C (stereo unspecified)
cytotoxicity at 10 µM: -2.54%

COc1cccc(CN2CCN(CC(C)C)C(=O)C2C)c1O (stereo unspecified)
cytotoxicity at 10 µM: 2.02%

COC(=O)c1cccc(S(=O)(=O)NC(=O)COC2CCCC2)c1
cytotoxicity at 10 µM: -1.03%

Cc1cnn(C2CN(Cc3nc(-c4ccsc4)no3)C2)c1
cytotoxicity at 10 µM: -3.88%

CCc1nc(CNc2ccc(C(=O)N3CCSCC3)cc2C)no1
cytotoxicity at 10 µM: -6.99%

Cc1cc(CN(C)C2CCCN(c3cccnn3)C2)no1 (stereo unspecified)
cytotoxicity at 10 µM: -2.45%

O=C(NCC1COC2(CCOCC2)O1)c1csc(-c2cccc(Cl)c2)n1 (stereo unspecified)
cytotoxicity at 10 µM: -10.7%

Cc1nc2cc(O)nn2c(C)c1CCC(=O)NCc1cc(Br)cs1
cytotoxicity at 10 µM: -3.04%

CC(=O)N(C)C(c1cccc(F)c1)c1ccccn1 (stereo unspecified)
cytotoxicity at 10 µM: -1.63%

Cn1ccc(C(=O)Nc2cc(F)ccc2OCC2CCCO2)cc1=O (stereo unspecified)
cytotoxicity at 10 µM: -1.59%

Cc1cc(C)c(CNC(=O)NCC(O)c2ccccc2)c(=O)[nH]1 (stereo unspecified)
cytotoxicity at 10 µM: -10%

NC(=O)CC1CCN(C(=O)NCc2ccc(-c3ccn[nH]3)cc2)CC1
cytotoxicity at 10 µM: -2.38%

CCCc1n[nH]c(C2CN(C(=O)c3ccc4c(c3)COC4)CCO2)n1 (stereo unspecified)
cytotoxicity at 10 µM: -12.4%

CCNc1cc2c(nn1)CCN(C(=O)Cc1c(C)nn(C)c1C)C2
cytotoxicity at 10 µM: -8.25%

COc1cc(C(=O)NS(=O)(=O)c2ccc(C#N)cc2)ccc1C
cytotoxicity at 10 µM: -6.56%

COc1ccc(C(=O)NS(=O)(=O)c2cccc(C#N)c2)cc1
cytotoxicity at 10 µM: -2.97%

CCc1ncncc1C(=O)N1CCN(Cc2cscn2)CC1
cytotoxicity at 10 µM: 0.512%

c1cncc(-c2noc(CN3CCn4c(nnc4C4CC4)C3)n2)c1
cytotoxicity at 10 µM: -8.69%

O=C(NCc1cc[nH]n1)NCC(c1ccccc1)N1CCOCC1 (stereo unspecified)
cytotoxicity at 10 µM: -3.39%

Cc1nc2cc(=O)[nH]n2c(C)c1CC(=O)NCc1ccoc1
cytotoxicity at 10 µM: -10.4%

CC(Cn1ccnc1)NC(=O)NCc1ccccn1 (stereo unspecified)
cytotoxicity at 10 µM: -6.66%

Cc1cnn(CC2CN(c3nnc(C)c(C)c3C#N)CCO2)c1 (stereo unspecified)
cytotoxicity at 10 µM: -5.25%

Cc1cnn(CC2CCCN2C(=O)c2cnc(-c3ccco3)s2)c1 (stereo unspecified)
cytotoxicity at 10 µM: -7.43%

COC(=O)c1cccn1C1CCN(Cc2nc3ccccc3o2)CC1
cytotoxicity at 10 µM: 1.81%

CC(=O)Nc1nc(CN2CCOC(Cn3nc(C)cc3C)C2)cs1 (stereo unspecified)
cytotoxicity at 10 µM: 4.23%

CC1CN(C(=O)CN(Cc2ccccc2)C2CC2)CCO1 (stereo unspecified)
cytotoxicity at 10 µM: -16.1%

CN(Cc1cccc(F)c1)C(=O)CS(=O)(=O)Cc1ccc(Cl)c(Cl)c1
cytotoxicity at 10 µM: -4.67%

CC(C(=O)N1CCCN(c2ncccc2C#N)CC1)n1ccnc1 (stereo unspecified)
cytotoxicity at 10 µM: -2.6%

COCC(=O)NC(C)Cc1cccc(OC)c1 (stereo unspecified)
cytotoxicity at 10 µM: -10.6%

CCCc1noc(CCC(=O)N2CCCC2c2noc(C3CC3)n2)n1 (stereo unspecified)
cytotoxicity at 10 µM: -9.98%

CCOc1ccnc(N2CCN(C(=O)c3cn[nH]c3CC)CC2)n1
cytotoxicity at 10 µM: -6.69%

N[C@@H](Cc1ccccc1)c1nnc(S(=O)(=O)Cc2ccc(Cl)cc2)o1
cytotoxicity at 10 µM: 14.2%

CCOC[C@H]1CC[C@H]2[C@H](CCN2Cc2c(C)noc2C)O1
cytotoxicity at 10 µM: 3.23%

CNC(=O)CN1CC[C@H]2CN(C(=O)c3ccoc3)C[C@H]2C1
cytotoxicity at 10 µM: -2.8%

COCC(=O)N1Cc2ccnn2CC(COCCN(C)C)C1 (stereo unspecified)
cytotoxicity at 10 µM: 6.82%

CS(=O)(=O)NCc1cnc2n1CCN(Cc1cccnc1)CC2
cytotoxicity at 10 µM: 5.66%

N#Cc1ccccc1N1CC2(CCCCN2CC2CC2)CC1=O (stereo unspecified)
cytotoxicity at 10 µM: 10.7%

O=C(N1CCCC1)N1CCC2(CCN(Cc3ccccn3)C2=O)C1 (stereo unspecified)
cytotoxicity at 10 µM: 3.2%

Cn1cc(CN2CCC[C@]3(C[C@@H](Oc4ccccn4)CO3)C2)cn1
cytotoxicity at 10 µM: 7.5%

Cc1noc(C)c1CN1CCCC2(C1)CN(c1nccs1)CCO2 (stereo unspecified)
cytotoxicity at 10 µM: 8.47%

Cc1ccc(CN2CCOC3(COCCN(S(C)(=O)=O)C3)C2)o1 (stereo unspecified)
cytotoxicity at 10 µM: 11.7%

O=C1COC2(CCN(S(=O)(=O)C3CC3)CC2)CN1c1cccnc1
cytotoxicity at 10 µM: -1.69%

c1cnc(N2CCC3(CCN(CC4CCOC4)CC3)CC2)nc1 (stereo unspecified)
cytotoxicity at 10 µM: -1.22%

Fc1ccc(CN2CCC3(CC2)CC(c2cccnc2)CO3)cc1 (stereo unspecified)
cytotoxicity at 10 µM: -4.85%

COc1cccc(CC(=O)N2CC[C@@H](OC)[C@@H]2Cc2cccnc2)c1
cytotoxicity at 10 µM: 3.71%
